In brackets after ≈: the same amount, converted by molar mass.
Columns and labels:
Assay type in all cases: functional
Streptococcus pneumoniae [1] = test: Antibacterial activity against constitutive macrolide-lincosamide-streptogramin B resistant Streptococcus pneumoniae by agar microdilution method
Summary of the method: (§1)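 Agar microdilution per NCCLS guidelines; MIC reported in μg/mL; differences treated as significant only when more than a factor of 2 (one dilution) apart.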

Staphylococcus aureus [2] = test: Antibacterial activity against inducibly macrolide-lincosamide-streptogramin B resistant Staphylococcus aureus by agar microdilution method; summary of the method: as §1
Streptococcus pyogenes [3] = test: Antibacterial activity against efflux mediated macrolide resistant Streptococcus pyogenes by agar microdilution method; summary of the method: as §1
Streptococcus pneumoniae [4] = test: Antibacterial activity against efflux mediated macrolide resistant Streptococcus pneumoniae by agar microdilution method; summary of the method: as §1
Staphylococcus aureus [5] = test: Antibacterial activity against constitutive macrolide-lincosamide-streptogramin B resistant Staphylococcus aureus by agar microdilution method; summary of the method: as §1
Streptococcus pyogenes [6] = test: Antibacterial activity against erythromycin-susceptible Streptococcus pyogenes by agar microdilution method
Summary of the method: (§2)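 MIC by agar microdilution following NCCLS guidelines. Values in μg/mL. Only differences of more than one twofold dilution were treated as significant. Ery-S denotes erythromycin-susceptible strains.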

Streptococcus pneumoniae [7] = test: Antibacterial activity against erythromycin-susceptible Streptococcus pneumoniae by agar microdilution method; summary of the method: as §2
Streptococcus pyogenes [8] = test: Antibacterial activity against inducibly macrolide-lincosamide-streptogramin B resistant Streptococcus pyogenes by agar microdilution method; summary of the method: as §1
Haemophilus influenzae = test: Antibacterial activity against Haemophilus influenzae by agar microdilution method; summary of the method: as §2
Streptococcus pyogenes [9] = test: Antibacterial activity against constitutive macrolide-lincosamide-streptogramin B resistant Streptococcus pyogenes by agar microdilution method; summary of the method: as §1
Moraxella catarrhalis = test: Antibacterial activity against Moraxella catarrhalis by agar microdilution method; summary of the method: as §2
Staphylococcus aureus [10] = test: Antibacterial activity against efflux mediated macrolide resistant Staphylococcus aureus by agar microdilution method; summary of the method: as §1
Staphylococcus aureus [11] = test: Antibacterial activity against erythromycin-susceptible Staphylococcus aureus by agar microdilution method; summary of the method: as §2

SMILES | MIC (Streptococcus pneumoniae [1]) | MIC (Staphylococcus aureus [2]) | MIC (Streptococcus pyogenes [3]) | MIC (Streptococcus pneumoniae [4]) | MIC (Staphylococcus aureus [5]) | MIC (Streptococcus pyogenes [6]) | MIC (Streptococcus pneumoniae [7]) | MIC (Streptococcus pyogenes [8]) | MIC (Haemophilus influenzae) | MIC (Streptococcus pyogenes [9]) | MIC (Moraxella catarrhalis) | MIC (Staphylococcus aureus [10]) | MIC (Staphylococcus aureus [11])
CC[C@@H]1OC(=O)[C@H](C)[C@@H](O[C@@H]2C[C@](C)(OC)[C@H](O)[C@@H](C)O2)[C@@H](C)[C@@H](O[C@@H]2O[C@H](C)C[C@H](N(C)C)[C@H]2O)[C@](C)(O)C[C@@H](C)CN(C)[C@H](C)[C@@H](O)[C@]1(C)O | > 64 µg/mL | > 64 µg/mL | 16 µg/mL (≈ 21.4 µM) | 8 µg/mL (≈ 10.7 µM) | > 64 µg/mL | ≤ 0.125 µg/mL | ≤ 0.125 µg/mL | > 64 µg/mL | 1 µg/mL (≈ 1.34 µM) | > 64 µg/mL | 0.25 µg/mL (≈ 0.334 µM) | 32 µg/mL (≈ 42.7 µM) | 1 µg/mL (≈ 1.34 µM)
CC[C@H]1OC(=O)[C@@H](C)[C@H](O[C@@H]2C[C@](C)(OC)[C@H](OC(=O)CNCCCNCCNc3cc4c(=O)c(C(=O)O)cn(C5CC5)c4cc3Cl)[C@@H](C)O2)[C@H](C)[C@H](O[C@H]2O[C@@H](C)C[C@@H](N(C)C)[C@@H]2O)[C@@](C)(O)C[C@H](C)CN(C)[C@@H](C)[C@H](O)[C@@]1(C)O | – | 0.25 µg/mL (≈ 0.214 µM) | – | – | > 64 µg/mL | ≤ 0.125 µg/mL | ≤ 0.125 µg/mL | – | 0.5 µg/mL (≈ 0.428 µM) | – | ≤ 0.125 µg/mL | 0.25 µg/mL (≈ 0.214 µM) | ≤ 0.125 µg/mL
CC[C@H]1OC(=O)[C@@H](C)[C@H](O[C@H]2C[C@@](C)(OC)[C@@H](OC(=O)CN)[C@H](C)O2)[C@@H](C)[C@H](O[C@H]2O[C@@H](C)C[C@@H](N(C)C)[C@@H]2O)[C@@](C)(O)C[C@H](C)CN(C)[C@@H](C)[C@@H]2OC(=O)O[C@@]12C | > 64 µg/mL | > 64 µg/mL | > 64 µg/mL | 32 µg/mL (≈ 38.5 µM) | > 64 µg/mL | ≤ 0.125 µg/mL | ≤ 0.125 µg/mL | 32 µg/mL (≈ 38.5 µM) | > 64 µg/mL | > 64 µg/mL | > 64 µg/mL | > 64 µg/mL | 32 µg/mL (≈ 38.5 µM)
CCC1OC(=O)[C@H](C)[C@@H](O[C@H]2C[C@@](C)(OC)[C@@H](OC(=O)CNCCSc3cnc4ccccc4n3)[C@H](C)O2)C(C)[C@@H](O[C@@H]2O[C@H](C)C[C@H](N(C)C)[C@H]2O)[C@](C)(O)C[C@@H](C)CN(C)[C@H](C)[C@@H](O)[C@]1(C)O (single isomer, unassigned) | 16 µg/mL (≈ 16.1 µM) | 0.5 µg/mL (≈ 0.503 µM) | 0.25 µg/mL (≈ 0.251 µM) | – | > 64 µg/mL | ≤ 0.125 µg/mL | ≤ 0.125 µg/mL | 4 µg/mL (≈ 4.02 µM) | 4 µg/mL (≈ 4.02 µM) | 16 µg/mL (≈ 16.1 µM) | 1 µg/mL (≈ 1.01 µM) | 2 µg/mL (≈ 2.01 µM) | 2 µg/mL (≈ 2.01 µM)
CCC1OC(=O)[C@H](C)[C@@H](O[C@H]2C[C@@](C)(OC)[C@@H](OC(=O)CNC(=O)CNC(=O)CSc3cnc4ccccc4n3)[C@H](C)O2)C(C)[C@@H](O[C@@H]2O[C@H](C)C[C@H](N(C)C)[C@H]2O)[C@](C)(O)C[C@@H](C)CN(C)[C@H](C)[C@@H](O)[C@]1(C)O (single isomer, unassigned) | 16 µg/mL (≈ 15 µM) | 0.5 µg/mL (≈ 0.469 µM) | 0.25 µg/mL (≈ 0.235 µM) | – | > 64 µg/mL | 0.25 µg/mL (≈ 0.235 µM) | ≤ 0.125 µg/mL | 4 µg/mL (≈ 3.75 µM) | 4 µg/mL (≈ 3.75 µM) | 16 µg/mL (≈ 15 µM) | 4 µg/mL (≈ 3.75 µM) | 2 µg/mL (≈ 1.88 µM) | 1 µg/mL (≈ 0.939 µM)
CCC1OC(=O)[C@H](C)[C@@H](O[C@H]2C[C@@](C)(OC)[C@@H](OC(=O)CNC(=O)CCNCCNc3cc4c(cc3F)c(=O)c(C(=O)O)cn4C3CC3)[C@H](C)O2)C(C)[C@@H](O[C@@H]2O[C@H](C)C[C@H](N(C)C)[C@H]2O)[C@](C)(O)C[C@@H](C)CN(C)[C@H](C)[C@@H](O)[C@]1(C)O (single isomer, unassigned) | 4 µg/mL (≈ 3.43 µM) | 8 µg/mL (≈ 6.86 µM) | 2 µg/mL (≈ 1.72 µM) | 1 µg/mL (≈ 0.858 µM) | > 64 µg/mL | ≤ 0.125 µg/mL | ≤ 0.125 µg/mL | 1 µg/mL (≈ 0.858 µM) | 4 µg/mL (≈ 3.43 µM) | 4 µg/mL (≈ 3.43 µM) | 1 µg/mL (≈ 0.858 µM) | 2 µg/mL (≈ 1.72 µM) | 0.25 µg/mL (≈ 0.215 µM)
CCC1OC(=O)[C@H](C)[C@@H](O[C@H]2C[C@@](C)(OC)[C@@H](OC(=O)CNCCNC(=O)CSc3cnc4ccccc4n3)[C@H](C)O2)C(C)[C@@H](O[C@@H]2O[C@H](C)C[C@H](N(C)C)[C@H]2O)[C@](C)(O)C[C@@H](C)CN(C)[C@H](C)[C@@H](O)[C@]1(C)O (single isomer, unassigned) | 8 µg/mL (≈ 7.61 µM) | 0.25 µg/mL (≈ 0.238 µM) | – | – | > 64 µg/mL | ≤ 0.125 µg/mL | ≤ 0.125 µg/mL | 1 µg/mL (≈ 0.951 µM) | 8 µg/mL (≈ 7.61 µM) | 8 µg/mL (≈ 7.61 µM) | 8 µg/mL (≈ 7.61 µM) | 1 µg/mL (≈ 0.951 µM) | 8 µg/mL (≈ 7.61 µM)
CCC1OC(=O)[C@H](C)[C@@H](O[C@H]2C[C@@](C)(OC)[C@@H](OC(=O)CNCCCNCCNc3cc4c(cc3F)c(=O)c(C(=O)O)cn4C3CC3)[C@H](C)O2)C(C)[C@@H](O[C@@H]2O[C@H](C)C[C@H](N(C)C)[C@H]2O)[C@](C)(O)C[C@@H](C)CN(C)[C@H](C)[C@@H](O)[C@]1(C)O (single isomer, unassigned) | 0.5 µg/mL (≈ 0.434 µM) | 1 µg/mL (≈ 0.868 µM) | 0.5 µg/mL (≈ 0.434 µM) | – | > 64 µg/mL | ≤ 0.125 µg/mL | ≤ 0.125 µg/mL | 0.25 µg/mL (≈ 0.217 µM) | 1 µg/mL (≈ 0.868 µM) | 1 µg/mL (≈ 0.868 µM) | 0.25 µg/mL (≈ 0.217 µM) | 0.5 µg/mL (≈ 0.434 µM) | ≤ 0.125 µg/mL
CCC1OC(=O)[C@H](C)[C@@H](O[C@H]2C[C@@](C)(OC)[C@@H](OC(=O)CNC(=O)CSc3cnc4ccccc4n3)[C@H](C)O2)C(C)[C@@H](O[C@@H]2O[C@H](C)C[C@H](N(C)C)[C@H]2O)[C@](C)(O)C[C@@H](C)CN(C)[C@H](C)[C@@H](O)[C@]1(C)O (single isomer, unassigned) | 16 µg/mL (≈ 15.9 µM) | 1 µg/mL (≈ 0.992 µM) | 0.5 µg/mL (≈ 0.496 µM) | 0.25 µg/mL (≈ 0.248 µM) | > 64 µg/mL | ≤ 0.125 µg/mL | ≤ 0.125 µg/mL | 8 µg/mL (≈ 7.93 µM) | 8 µg/mL (≈ 7.93 µM) | 32 µg/mL (≈ 31.7 µM) | 16 µg/mL (≈ 15.9 µM) | 8 µg/mL (≈ 7.93 µM) | 4 µg/mL (≈ 3.97 µM)
CC[C@H]1OC(=O)[C@H](C)C(=O)[C@H](C)[C@@H](O[C@@H]2O[C@H](C)C[C@H](N(C)C)[C@H]2O)[C@](C)(OCC=Cc2cnc3ccccc3c2)C[C@@H](C)C(=O)[C@H](C)[C@H]2NC(=O)O[C@@]21C [CETHROMYCIN] | – | 0.25 µg/mL (≈ 0.326 µM) | – | – | > 64 µg/mL | ≤ 0.125 µg/mL | ≤ 0.125 µg/mL | – | 1 µg/mL (≈ 1.31 µM) | 1 µg/mL (≈ 1.31 µM) | ≤ 0.125 µg/mL | 0.25 µg/mL (≈ 0.326 µM) | ≤ 0.125 µg/mL
O=C(O)c1cn(C2CC2)c2cc(N3CCNCC3)c(F)cc2c1=O [CIPROFLOXACIN] | 0.25 µg/mL (≈ 0.754 µM) | – | ≤ 0.125 µg/mL | 0.25 µg/mL (≈ 0.754 µM) | – | 2 µg/mL (≈ 6.04 µM) | ≤ 0.125 µg/mL | 0.25 µg/mL (≈ 0.754 µM) | ≤ 0.125 µg/mL | 0.5 µg/mL (≈ 1.51 µM) | ≤ 0.125 µg/mL | – | ≤ 0.125 µg/mL
CC[C@H]1OC(=O)[C@H](C)C(=O)[C@H](C)[C@@H](O[C@@H]2O[C@H](C)C[C@H](N(C)C)[C@H]2O)[C@](C)(OC)C[C@@H](C)C(=O)[C@H](C)[C@H]2N(CCCCn3cnc(-c4cccnc4)c3)C(=O)O[C@]12C [TELITHROMYCIN] | – | 0.5 µg/mL (≈ 0.616 µM) | 0.25 µg/mL (≈ 0.308 µM) | 0.5 µg/mL (≈ 0.616 µM) | > 64 µg/mL | ≤ 0.125 µg/mL | ≤ 0.125 µg/mL | – | 1 µg/mL (≈ 1.23 µM) | 8 µg/mL (≈ 9.85 µM) | ≤ 0.125 µg/mL | 0.25 µg/mL (≈ 0.308 µM) | ≤ 0.125 µg/mL

From ChEMBL document CHEMBL3763128, “Synthesis and antibacterial evaluation of novel 4″-glycyl linked quinolyl-azithromycins with potent activity against macrolide-resistant pathogens” (2016)
